APJ antag: APJ receptor antagonism. P35414. CHO-K1 APJ beta-arrestin complementation, luminescence. inhibition, % at 20 µM. actives 0.32% (n = 330,000). AID 2521;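 active = inhibition above about 40% at 20 µM, limit read from the data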;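 also: cells challenged with 10 nM apelin-13 agonist together with compound; plate controls were apelin-13 plus DMSO wells for no effect and DMSO wells lacking apelin-13 for full effect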
CXCR6 inh: CXCR6 (human) receptor inhibition; actives 0.36% (n = 360,000); CHO-K1 PathHunter CXCR6 beta-arrestin, luminescence; inhibition, % at 20 µM; in the data active = inhibition above about 34%, passing the limit was not always enough;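 also: antagonist mode with CXCL16 agonist at 10 nM final; 0% = 10 nM CXCL16 with DMSO and 100% = unstimulated wells without agonist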
CCR6 antag: CCR6 (human) receptor antagonism | CHO-K1 CCR6 PathHunter beta-arrestin, luminescence, CCL20-stimulated | inhibition, % at 20 µM | actives 0.49% (n = 340,000);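 active = compounds whose inhibition of the agonist-driven luminescence signal at 20 µM reaches about 50%, limit read from the data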;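 also: cells stimulated with CCL20 at 14 nM final; plate controls were DMSO with CCL20 for no effect and DMSO without agonist for full effect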
Target sequence (P51684 whole entry, looked up): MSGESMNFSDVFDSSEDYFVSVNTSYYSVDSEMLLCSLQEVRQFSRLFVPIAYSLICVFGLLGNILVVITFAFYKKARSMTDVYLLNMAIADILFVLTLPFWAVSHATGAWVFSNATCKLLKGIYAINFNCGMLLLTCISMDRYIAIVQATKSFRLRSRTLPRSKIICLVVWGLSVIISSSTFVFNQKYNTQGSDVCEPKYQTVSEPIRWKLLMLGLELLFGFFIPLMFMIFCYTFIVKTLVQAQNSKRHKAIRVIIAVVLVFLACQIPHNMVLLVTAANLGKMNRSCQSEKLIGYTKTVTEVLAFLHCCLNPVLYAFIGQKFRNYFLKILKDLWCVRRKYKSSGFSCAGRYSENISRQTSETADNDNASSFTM
APJ ag: APJ receptor agonism; P35414; CHO-K1 APJ PathHunter beta-arrestin, luminescence; 0% DMSO wells, 100% apelin; activation, % at 20 µM; actives 0.11% (n = 330,000);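 active = activation more than six SD over the plate average, tested at 20 µM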;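 also: 0% = DMSO alone and 100% = apelin-13 at 10 nM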
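Incubation: overnight seeding, 90 min compound at 25 °C, 1 h detection; test system: PathHunter CHO-K1 APJ (AGTRL-1) beta-arrestin reporter cells; amount: 1000 cells/well; doses: one dose, 20 µM compound, 1% DMSO; measured by: beta-gal luminescence; measure: agonist-driven arrestin binding to APJ; benchmarks: negative DMSO alone, positive Apelin-13 at 10 nM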
EBI2 block: antagonists of human EBI2 receptor | AID 651636 | actives 0.81% (n = 360,000) | EBI2 beta-arrestin recruitment, luminescence, 7a,25-OHC stimulated | inhibition, % at 5 µM; in the data active = inhibition above about 38%;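 also: enzyme fragment complementation signal reports receptor beta-arrestin coupling in cells; 0% = agonist plus DMSO wells and 100% = wells without agonist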
EBI2 antag conf: EBI2 (human) antagonism, single concentration confirmation; shares compounds with EBI2 block; EBI2 beta-arrestin luminescence, 7a,25-OHC antagonism; inhibition, % at 5 µM; actives 29% (n = 2,400);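 active = inhibition of at least 50%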
EBI2 agonist: EBI2 agonism counter-screen; activation, % at 5 µM; 2,400 tested, under 10 active; EBI2-expressing cells, agonist mode, luminescence, 60 min; 0% vehicle, 100% 7α,25-dihydroxycholesterol control; shares compounds with EBI2 block;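 active = activation of at least 50%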
bGal counter: counter-screen for EBI2 antagonists: E. coli beta-galactosidase inhibition; shares compounds with EBI2 block; purified beta-galactosidase, luminescent Galacton Star, 15 min; inhibition, % at 5 µM; actives 1% (n = 2,400); AID 652176;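 active = replicate-average signal at least 3 plate SD below neutral wells, shown as high inhibition, flagging enzyme-inhibiting false positives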;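 also: 0% = DMSO wells with enzyme and 100% = wells lacking enzyme; higher means stronger loss of beta-gal luminescence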
* = called active by the depositor; . = no result given. The list is not random: actives were taken first. Their share in the collection is about 1.5%.

SMILES	APJ antag	CXCR6 inh	CCR6 antag	APJ ag	EBI2 block	EBI2 antag conf	EBI2 agonist	bGal counter
N#C/C(=C\Nc1ccc(Cl)cc1)S(=O)(=O)c1ccccn1	9	-3	3	0	-16	.	.	.
CC1(C(=O)OCC(=O)NCCNC(=O)COC(=O)C2(C)CC2(Cl)Cl)CC1(Cl)Cl (stereo not drawn)	18	-5	-28	10	0	.	.	.
CCOc1ccc(NC(=S)Nc2ccccc2C2(C)CC2)cc1	7	1	22	-1	60*	20	2	4
COC(=O)[C@@]1(Cc2ccc(OC)cc2)[C@H]2c3cc(C(=O)N4CCCC4)n(CCc4ccc(OC)c(Br)c4)c3C[C@H]2CN1C(=O)c1ccccc1	.	15	.	.	44*	5	-1	-13
CCc1cnc(Nc2nc(C(N)Cc3ccc(F)cc3)cs2)nc1 (stereo not drawn)	.	-9	.	.	-1	.	.	.
CN(C)C(=O)c1cccc(-c2cnc3c(NC=O)cc(-c4ccccc4Cl)cn23)c1	.	-1	.	.	62*	29	0	5
O=C(CSc1nnc(-c2ccncc2)n1Cc1ccccc1)NCCc1ccccc1	21	12	11	-2	53*	40	0	9
Cc1ccc(/C=C/C(=O)Nc2ccc(O)c3c(=O)cc(-c4ccccc4Cl)oc23)cc1	7	5	8	-3	44*	27	0	7
Cc1cccc(CC(=O)NCCS(=O)(=O)N2CCN(c3cccc(Cl)c3)CC2)c1	10	0	14	-4	3	.	.	.
COC(=O)[C@]12CCCCC=C1N(Cc1cccc3ccccc13)C(=O)[C@H](CC(=O)N1CCCCC1)C2	.	-3	.	.	1	.	.	.
Cc1cccc(N2CCN(C(=O)c3ccc4ncsc4c3)CC2)c1C	.	-3	5	.	74*	65*	0	-13
O=[N+]([O-])c1cc(Cl)ccc1N1CCCC1	15	8	7	-5	5	.	.	.
O=C(/C=C/c1ccc(Cl)cc1)N1CCN(c2c(Cl)cccc2[N+](=O)[O-])CC1	3	10	15	-6	98*	91*	1	3
COc1cc(OC)c(C(=O)CCC(=O)O)cc1OC	5	0	-1	-3	-11	.	.	.
c1ccc(OCCNc2nc(NCC3CC3)nc3cc(-c4ccccc4)sc23)cc1	.	20	.	.	68*	62*	-1	-10
CCOC(=O)c1ccc(N2N=C(C)/C(=C/C=C/c3ccco3)C2=O)cc1	23	14	-13	-6	11	.	.	.
COC(=O)c1cc(OC)c(OC)c(OC)c1[N+](=O)[O-]	9	1	2	2	-1	.	.	.
Cc1ccc(CON=C2CCN(c3ncc(C(F)(F)F)cc3Cl)CC2)cc1	12	1	-18	0	43*	4	0	-12
CC(NCC(O)COc1ccc2ccccc2c1)c1ccccc1 (stereo not drawn)	18	-10	1	2	46*	18	0	-6
O=C(NN1CCCCC1)c1cnn2c(C(F)F)cc(-c3ccccc3)nc12	9	7	11	-4	8	.	.	.
Cc1c(NC(=O)/C(C#N)=C/c2c(Oc3ccccc3)nc3ccccn3c2=O)c(=O)n(-c2ccccc2)n1C	7	0	2	-1	28	.	.	.
COc1ccc(C(=O)N2CCN(C(=O)c3ccc(-c4ccccc4)cc3)CC2)cc1OC	6	2	15	1	81*	49	0	11
CN1CCN(C(=O)/C=C/c2ccccc2)CC1	12	4	-1	0	45*	10	-1	-6
CC(=O)Nc1nc(C)c(-c2csc(Nc3cccc([N+](=O)[O-])c3)n2)s1	20	5	21	-2	23	.	.	.
O=C(c1ccco1)N1CCN(c2nc(C(F)(F)F)nc3c2nnn3Cc2ccccc2)CC1	20	12	12	1	48*	30	2	7
SMILES	APJ antag	CXCR6 inh	CCR6 antag	APJ ag	EBI2 block	EBI2 antag conf	EBI2 agonist	bGal counter
CC1=CC(C)(C)Nc2ccc(OS(=O)(=O)c3ccc(C)cc3)cc21	-3	-2	11	7	42*	13	0	2
C#CCOCCOCCOCCNc1nc(N2CCOCC2)nc(N2CCN(C(=O)Cn3cc(CCCCN)nn3)CC2)n1	.	-2	0	.	4	.	.	.
Cn1nc(Oc2ncc(C(F)(F)F)cc2Cl)cc1C(F)(F)F	-5	4	1	1	66*	8	-2	-13
COc1ccccc1N1CCN(C(=O)c2cc(-c3ccc(F)cc3)on2)CC1	3	7	3	-1	57*	48	-1	6
Cc1ccc(S(=O)(=O)N2CCN(CC(=O)N/N=C/C=C/c3ccccc3)CC2)cc1	-4	-1	-5	0	43*	31	0	9
CCC1(C2C=COC=C2)NC(=O)NC1=O (stereo not drawn)	.	2	.	.	7	.	.	.
O=[N+]([O-])c1cccc(-c2nc(-c3ccccc3)c(-c3cccs3)[nH]2)c1	-1	7	-4	-3	6	.	.	.
CC1(C(=O)O)CCCN1C(=O)c1cccc(C(F)(F)F)c1 (stereo not drawn)	.	2	.	.	0	.	.	.
CC(C)CCNC(=O)/C=C/c1ccc(Br)cc1	12	-3	16	-1	47*	50	-1	-22
CCCOc1ccc(C(=O)Nc2ccc3c(c2)OCO3)cc1	0	2	0	-2	52*	20	-1	-8
COc1ccccc1N1CCN(C(=O)COc2ccc(Cl)cc2)CC1	17	-1	0	7	81*	52*	1	4
CCOc1ccc(C(=O)NC(=S)Nc2cccnc2)cc1	11	1	7	-2	-3	.	.	.
CC1(C)c2[nH]c3ccccc3c2C[C@@H]2C(=O)N(c3cc(F)ccc3F)C(=O)N21	-67	0	7	1	11	.	.	.
Cc1ccc(CNC(=O)C2CCC(CNS(=O)(=O)c3cccs3)CC2)cc1 (stereo not drawn)	14	9	4	-2	66*	28	-1	-9
Cc1ncccc1C(=O)N1CCCC(c2cc(C(=O)Nc3ccc(C(C)(C)C)cc3)no2)C1 (stereo not drawn)	.	2	.	.	4	.	.	.
COc1ccccc1-c1cc(C(=O)N2CCN(c3ccccc3OC)CC2)no1	11	-1	-5	-1	18	.	.	.

Screening results: PubChem BioAssay, Sanford-Burnham Center for Chemical Genomics
